Reference: publication PMC8866227 (Clinical Cancer Research, 2021)
Where two headings read alike, the source gives them in different places. Each block holds one compound with its values, some of them ahead of it.

Columns and labels:
[1] = test system: CCL2-directed monocyte migration; assay: Ex vivo CCL2-directed monocyte migration of PBMCs from treated dogs; type: in vivo, dog; conditions: for dogs with reduction of CCL2-mediated ex vivo monocyte migration from baseline: 10 mg/kg cohort
Summary of the method: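 Blood was drawn at baseline and at rechecks (days 7, 14, 28 in the 10 mg/kg cohort) and ACK-lysed within 1 h. Fresh PBMCs were assayed immediately for CCL2-directed transwell migration. Chemotactic index is the fold-change over negative-control wells, expressed as % of week 0.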

[2] = test system: CCL2-directed migration of canine PBMCs; type: cell-based
human PBMCs [3] = assay: RNA-seq differential gene expression of losartan-treated human PBMCs; type: cell-based; conditions: losartan 10 μg/mL 24 h vs control
Summary of the method: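 PBMCs from healthy male and female donors were Ficoll-isolated from EDTA blood and plated at 3e6/mL in RPMI, 10% FBS, penicillin/streptomycin and L-glutamine. […] Extracted RNA was sequenced. Counts were RUVr-normalized, differential expression was called by limma-voom/edgeR, and GSEA was run.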

[4] = Losartan plasma pharmacokinetics in dogs; type: in vivo, dog; conditions: for AUC(0-t) / Cmax: dog, plasma, po
human PBMCs [5] = assay: Transwell human PBMC migration to human OS cell line conditioned media; type: cell-based; conditions: 1 hour pretreatment, 10 μg/mL losartan
Summary of the method: (§1)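 Four human (THP-1, human PBMC) or four canine (canine PBMC) OS cell lines, kept in DMEM/10% FBS at 37°C and 5% CO2, supplied conditioned media as chemoattractant in transwell migration assays. Wells were run in technical triplicate or quadruplicate. […] Results are mean ± SD, one-way ANOVA with Tukey.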

lung metastatic burden = conditions: cited from earlier work
CCL2 = assay: Plasma CCL2 concentration in treated dogs by ELISA; type: in vivo, dog; conditions: for dogs with posttreatment increases in plasma CCL2 / mean increase in plasma CCL2 above baseline: 10 mg/kg cohort
[6] = test system: peripheral blood myeloid cells; assay: Peripheral blood total myeloid cell counts; type: in vivo, dog; conditions: week 4 posttreatment, low- and high-dose cohorts combined n=19
human PBMCs [7] = assay: Gene Set Enrichment Analysis; type: cell-based; conditions: losartan treated vs control PBMCs
[8] = Systolic blood pressure monitoring in treated dogs; type: in vivo, dog; conditions: 1 and 10 mg/kg cohorts, repeated blood pressure measurements
THP-1 cells = assay: Transwell THP-1 monocyte migration to human OS cell line conditioned media; type: cell-based; conditions: 1 hour pretreatment, 10 μg/mL losartan
Summary of the method: as §1

TGFβ = assay: Serum TGF-β concentrations in treated dogs; type: in vivo, dog; conditions: high losartan dose 10 mg/kg + toceranib
CCL2–CCR2 signaling = conditions: independent of AT1R; cited from earlier work
[9] = test system: lung metastatic osteosarcoma; assay: Clinical response; type: in vivo, dog; conditions: single agent toceranib, dogs with metastatic OS

mean plasma concentration ([4]; 1 mg/kg oral cohort, OS dogs, ~6 h post dose): 6.8 ng/mL
AUC(0-t) ([4]; 2.5 mg/kg): 303 ng·h/mL
Cmax ([4]; 2.5 mg/kg): 76.7 ng/mL
AUC(0-t) ([4]; 10 mg/kg): 1580 ng·h/mL
Cmax ([4]; 10 mg/kg): 509 ng/mL
Compound: CCCCc1nc(Cl)c(CO)n1Cc1ccc(-c2ccccc2-c2nn[nH]n2)cc1 [losartan]
CCL2-mediated ex vivo monocyte migration following treatment ([1]; 1 mg/kg losartan cohort (+ toceranib), OS dogs): unexpectedly increased
dogs with reduction of CCL2-mediated ex vivo monocyte migration from baseline ([1]; week 1): 7 of 14
dogs with reduction of CCL2-mediated ex vivo monocyte migration from baseline ([1]; week 2): 8 of 15
dogs with reduction of CCL2-mediated ex vivo monocyte migration from baseline ([1]; week 4): 7 of 11
CCL2-directed migration of canine PBMCs, % of untreated positive control wells ([2]; losartan 100 ng/mL in vitro): 42%
CCL2-directed migration of canine PBMCs, % of untreated positive control wells ([2]; losartan 10 μg/mL in vitro): 12%
genes downregulated (human PBMCs [3]): 27 genes
genes upregulated (human PBMCs [3]): 32 genes
human PBMC migration to OS conditioned media (human PBMCs [5]): significant inhibited
lung metastatic burden in mice (lung metastatic burden): significantly reduced
dogs with increases in plasma CCL2 (CCL2; 1 mg/kg cohort, 2 weeks posttreatment): five of six
dogs with posttreatment increases in plasma CCL2 (CCL2; week 2): 12 of 15
mean increase in plasma CCL2 above baseline (CCL2; week 2): 149.4%
dogs with posttreatment increases in plasma CCL2 (CCL2; week 4): 11 of 12
mean increase in plasma CCL2 above baseline (CCL2; week 4): 186.3%
total peripheral blood myeloid cells (combined monocyte and neutrophil counts) [6]: significant reduction
pathways significantly (Padj < 0.05) downregulated by GSEA (human PBMCs [7]): 409 pathways
hypotension associated with losartan treatment [8]: no dogs experienced any significant hypotension
THP-1 migration to OS conditioned media (THP-1 cells): significant inhibited
serum TGFβ posttreatment (TGFβ): no posttreatment changes
monocyte recruitment, noncompetitive inhibition of CCL2–CCR2 signaling induced ERK1/2 activation (CCL2–CCR2 signaling): potently inhibits

Compound: Cc1[nH]c(/C=C2\C(=O)Nc3ccc(F)cc32)c(C)c1C(=O)NCCN1CCCC1 [toceranib, toceranib phosphate]
Clinical benefit rate (SD, PR, and CR) [9]: 18%
Progression-free survival, range [9]: 7 to 176 days
